For one series, the system named is MCF7. Description: Photocytotoxicity against human MCF-7 cells assessed as reduction in cell viability irradiated with 595 nm LED for 4 hrs measured after 24 hrs by MTT assay. It is filed as functional, cell-based. As to conditions: MCF7, light or radiation study. The gist of the method: (§1)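 Cells incubated with varying R1 concentrations, then irradiated 4 h with 595 nm LED (20 mW/cm2); viability read by MTT assay; IC50 from concentration–viability curves.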
On the technique in general: Tetrazolium dyes change colour on reduction, which living cells bring about.

Series [1] has as its system SH-SY5Y. Kind of series: Photocytotoxicity against human SH-SY5Y cells assessed as reduction in cell viability irradiated with 595 nm LED for 4 hrs measured after 24 hrs by MTT assay. As to conditions: light or radiation study. It is filed as functional, cell-based. Summed up:
as §1

Series [2] is described as follows: Photocytotoxicity against […] cells assessed as reduction in cell viability irradiated with 595 nm LED for 4 hrs measured after 24 hrs by MTT assay. It counts as cell-based. As to conditions: NIH3T3, light or radiation study. Summed up:
as §1

Series [3] has as its system SH-SY5Y. Kind of series: Photocytotoxicity against human SH-SY5Y cells assessed as reduction in cell viability for 30 mins followed by irradiation with LED light after 30 mins by MTTassay. It counts as functional, cell-based. As to conditions: light or radiation study, 0.5 h. Summed up:
(§2)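 Cells incubated with varying R1 concentrations, then irradiated 30 min with 595 nm LED (20 mW/cm2); viability by MTT assay; IC50 from curves.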

The nature of series [4]: Photocytotoxicity against […] cells assessed as reduction in cell viability for 30 mins followed by irradiation with LED light after 30 mins by MTTassay. It is filed as cell-based. As to conditions: nih3t3, 0.5 h. Summed up: as §2
For series [5], the system named is SH-SY5Y. Description: Induction of ROS production in human SH-SY5Y cells assessed as green emission irradiation with LED light for 30 mins measured after 3 hrs incubation by DCFH-DA staining based fluorescence microscopy. It is filed as functional, cell-based. Summed up: (§3)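 Cells loaded with R1 for 3 h and with DCFH2-DA ROS sensor, then irradiated 30 min with LED (20 mW/cm2); green emission from oxidized sensor imaged by fluorescence microscopy.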

The subject of series [6] is SH-SY5Y. Kind of series: Induction of ROS production in human SH-SY5Y cells irradiation with LED light for 30 mins measured after 3 hrs by DCFH-DA staining based fluorescence microscopy in presence of clorgyline. It counts as functional, cell-based. Summed up: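 SH-SY5Y cells pretreated 30 min with clorgyline (0.1 μM), then incubated 3 h with R1 plus DCFH2-DA sensor and irradiated 30 min with LED (20 mW/cm2); green fluorescence imaged.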

For a further series, the system named is NIH3T3. Description: Induction of ROS production in […] cells irradiation with LED light for 30 mins measured after 3 hrs by DCFH-DA staining based fluorescence microscopy. It counts as functional, cell-based. Summed up: as §3
Series [7] concerns SH-SY5Y. Description: Induction of apoptosis in human SH-SY5Y cells assessed as apoptotic cells incubated in dark for 4 hrs at 2.5 uM by Annexin V-FITC/PI staining based confocal microscopy. It counts as functional, cell-based. Summed up: (§4)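 SH-SY5Y cells incubated with R1 (2.5 μM), kept dark or irradiated 4 h with 595 nm LED (20 mW/cm2), then stained with annexin V-FITC (green, early apoptosis) and propidium iodide (red, late apoptotic/necrotic); confocal imaging.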

In series [8] the test system is SH-SY5Y. Description: Induction of apoptosis in human SH-SY5Y cells assessed as necrotic cells level irradiated with 595 nm LED for 4 hrs at 2.5 uM by Annexin V-FITC/PI staining based confocal microscopy. It counts as functional, cell-based. The gist of the method:
as §4

The subject of series [9] is SH-SY5Y. Description: Induction of apoptosis in human SH-SY5Y cells assessed as early apoptotic cells level irradiated with 595 nm LED for 4 hrs at 2.5 uM by Annexin V-FITC/PI staining based confocal microscopy. It is filed as functional, cell-based. Summed up:
as §4

The test system of series [10] is SH-SY5Y. Kind of series: Induction of apoptosis in human SH-SY5Y cells assessed as late apoptotic cells level irradiated with 595 nm LED for 4 hrs at 2.5 uM by Annexin V-FITC/PI staining based confocal microscopy. It is filed as functional, cell-based. Summed up: as §4
Series [11] concerns SH-SY5Y. Kind of series: Photocytotoxicity against human SH-SY5Y cells assessed as cell viability at 2.5 uM irradiated with 595 nm LED for 4 hrs measured after 24 hrs by MTT assay. It is filed as functional. As to conditions: light or radiation study, read-out: Activity. The gist of the method: as §1
Series [12] is described as follows: Photocytotoxicity against […] cells assessed as cell viability at 2.5 uM irradiated with 595 nm LED for 4 hrs measured after 24 hrs by MTT assay. It counts as cell-based, NIH3T3. As to conditions: read-out: Activity. Summed up:
as §1

For series [13], the system named is SH-SY5Y. Kind of series: Photocytotoxicity against human SH-SY5Y cells assessed as cell viability in dark at 2.5 uM measured after 24 hrs by MTT assay. It is filed as functional, cell-based. The gist of the method: (§5)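 Cells incubated with varying R1 concentrations and kept in the dark in parallel with irradiated plates; viability by MTT assay.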
A short description of series [14]: Photocytotoxicity against […] cells assessed as cell viability in dark at 2.5 uM measured after 24 hrs by MTT assay. It is filed as cell-based. Conditions: nih3t3, 24 h. The gist of the method:
as §5

The subject of series [15] is SH-SY5Y. Description: Induction of ROS production in human SH-SY5Y cells assessed as green emission irradiation with LED light after 30 mins in presence of NaN3 measured after 3 hrs incubation by DCFH-DA staining based fluorescence microscopy. It is filed as functional, cell-based. The gist of the method:
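SH-SY5Y cells pretreated with NaN3 as 1O2 quencher, then incubated with R1 and DCFH2-DA and irradiated with LED (20 mW/cm2); sensor green emission imaged by fluorescence microscopy.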

Series [16] deals with T1, Amine oxidase [flavin-containing] A (Homo sapiens, UniProt P21397).
T1 sequence (P21397 whole entry): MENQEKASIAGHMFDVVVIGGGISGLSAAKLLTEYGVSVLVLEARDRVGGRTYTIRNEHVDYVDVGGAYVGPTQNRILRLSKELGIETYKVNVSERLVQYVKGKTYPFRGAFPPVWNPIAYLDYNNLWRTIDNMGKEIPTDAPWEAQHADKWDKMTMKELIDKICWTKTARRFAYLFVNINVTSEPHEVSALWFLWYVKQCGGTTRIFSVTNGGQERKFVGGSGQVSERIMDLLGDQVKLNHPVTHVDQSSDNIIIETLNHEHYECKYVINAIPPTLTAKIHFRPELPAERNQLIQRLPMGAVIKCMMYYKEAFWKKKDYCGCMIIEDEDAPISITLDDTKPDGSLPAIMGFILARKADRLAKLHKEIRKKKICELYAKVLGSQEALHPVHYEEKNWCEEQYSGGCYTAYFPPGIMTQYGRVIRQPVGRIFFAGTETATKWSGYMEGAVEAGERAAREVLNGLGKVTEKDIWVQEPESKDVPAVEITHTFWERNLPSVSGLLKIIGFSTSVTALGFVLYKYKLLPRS
Description: Prodrug activation assessed as MAO-A (unknown origin) mediated drug activation measuring increase in emission signal at 620 nm at 10 uM over 3 hrs by fluorescence spectroscopy.

Series [17] concerns the target T2, Amine oxidase [flavin-containing] B (Homo sapiens, UniProt P27338).
T2 sequence (P27338 whole entry): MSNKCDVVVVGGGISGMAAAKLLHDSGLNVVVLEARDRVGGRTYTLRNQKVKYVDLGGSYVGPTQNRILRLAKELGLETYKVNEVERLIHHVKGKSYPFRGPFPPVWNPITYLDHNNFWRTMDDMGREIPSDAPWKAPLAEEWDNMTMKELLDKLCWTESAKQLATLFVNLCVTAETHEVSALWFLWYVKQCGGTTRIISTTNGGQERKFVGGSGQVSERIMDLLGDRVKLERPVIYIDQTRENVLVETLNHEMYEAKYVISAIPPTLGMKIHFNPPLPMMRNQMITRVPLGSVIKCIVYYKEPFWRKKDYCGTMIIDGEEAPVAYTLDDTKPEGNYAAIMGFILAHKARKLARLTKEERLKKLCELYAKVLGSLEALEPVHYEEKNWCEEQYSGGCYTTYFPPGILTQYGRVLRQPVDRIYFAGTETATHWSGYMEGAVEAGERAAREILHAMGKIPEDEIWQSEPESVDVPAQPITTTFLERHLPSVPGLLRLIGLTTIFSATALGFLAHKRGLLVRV
Kind of series: Prodrug activation assessed as MAO-B (unknown origin) mediated drug activation measured increase in emission signal at 620 nm at 10 uM over 3 hrs by fluorescence spectroscopy.

A short description of series [18]: Photostability in pH 7.4 PBS buffer at 408/500 nm irradiated with 595 nm LED for 4 hrs. It counts as physicochemical. As to conditions: pH 7.4, 4 h.
Series [19] in a line: Induction of singlet oxygen generation using PBS buffer assessed as decrease in absorbance of ADMDA at 380 nm irradiated with 595 nm LED. It counts as functional. The gist of the method:
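R1 (10 μM) pretreated with MAO-A or MAO-B (20 μg/mL) in PBS pH 7.4, 1% DMSO, with water-soluble anthracene trap ADMDA; kept dark 2 min, then irradiated with 595 nm LED (20 mW/cm2); ADMDA absorbance at 380 nm followed.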

In series [20] the test system is SH-SY5Y. Description: Induction of ROS production in human SH-SY5Y cells in dark measured 3 hrs by DCFH2-DA fluorescence assay relative to control.
The target in series [21] is T1, Amine oxidase [flavin-containing] A. Description: Prodrug activation assessed as MAO-A (unknown origin) mediated drug activation by measuring red shift of absorption maxima at 588/595 nm at 10 uM for 3 hrs by absorption spectroscopy.

Broadly, the IC50 is the concentration that gives 50% inhibition.

The source made the active and inactive calls. No cut-off for these calls is given here.

As for `NCCCOc1ccc2nc3ccc(=O)cc-3oc2c1I`, the IC50 was 4000 nM in the series on MCF7, 420 nM in the series on SH-SY5Y [1], 6500 nM in [2] and 1900 nM with SH-SY5Y [3]. Moreover, the Activity result in series [4] is on record as “Non-Toxic”; in [14], “Non-Toxic”; in [16], “Not Active”; in series [17] it was “Not Active”; in [21], “Active”. Besides, the outcome in the series with SH-SY5Y [5], in the series on SH-SY5Y [8], with SH-SY5Y [9] and in the series with SH-SY5Y [10] was Active. Further, the result (in the series with SH-SY5Y [6]; in the series on NIH3T3; in the series with SH-SY5Y [7]; in the series on SH-SY5Y [13]; in the series with SH-SY5Y [15]; in series [19]) was inactive. For the same compound, in the series on SH-SY5Y [20], the result was inactive. In addition, the viability at 2.5 µM with SH-SY5Y [11] came to 3%. Also, the viability at 24 h, 2.5 µM in series [12] was 70%. The Stabilty result in series [18] is given as “Stable”.

The record behind these values is ChEMBL document CHEMBL4725495, “Resorufin Enters the Photodynamic Therapy Arena: A Monoamine Oxidase Activatable Agent for Selective Cytotoxicity” (ACS Med Chem Lett, 2020).
